These results are taken from PubChem BioAssay.

Assay [1] can be described thus: HUVEC growth inhibition – cell-based, human, primary screen (AID 575;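 active means viability at or below 30% in both replicate assays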;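 further: 100% = median of untreated cell wells with 0.1% DMSO on each plate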). The settings on record: HUVEC proliferation, CellTiter-Glo luminescence, 72 h; at 10 µM; stronger effect = lower value. The method in brief:
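Assay system: primary human umbilical vein endothelial cells / Buffer or medium: endothelial basal medium with 2% FBS plus growth supplements / Compound dosing: one dose, 10 µM final, 0.1% DMSO / Timing: 72 h treatment at 37 °C / Signal: CTG luminescence / Benchmarks: 32 DMSO-only cell-control wells (high), 32 MePR drug-control wells (low) per plate / Plate: collagen-coated 384-well format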
In general terms: In ATP-based viability assays light output follows the ATP content of the culture.

Assay [2] is described as follows: growth inhibitors of H69AR lung tumor, primary screen, human, duplicate replicates (AID 580;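 active means viability at or under a set limit in both replicates, limit being median viability minus 3 SD, cut at about 48% in these data, passing the limit was not always enough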;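 further: 100% = mean luminescence of untreated wells and 0% = no signal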). The settings on record: H69AR lung tumor cells viability, ATP luminescence, 72 h; at 10 µM; stronger effect = lower value.
Assay [3] can be described thus: reversal of MRP1-mediated doxorubicin resistance, pilot screen, H69AR cells, doxorubicin co-treatment (AID 601;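 active means viability loss from added drug above about 55%, and viability with drug at most 40%, in both replicates, limit read from the data, passing the limit was not always enough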). The settings on record: CellTiter-Glo, 72 h, at 10 µM; for differential viability (reversal): stronger effect = higher value.
A short description of assay [4]: 384-well plate pilot, post-Golgi transport modulator project, inhibition of yeast transport mutant growth (AID 636; in the data active means inhibition above about 31%). The settings on record: absorbance 615 nm, about 18 h, stronger effect = higher value.
The nature of assay [5]: growth suppression of yeast trafficking mutant, preliminary HTS, modulators of trafficking downstream of Golgi apparatus project, 1536-format plate, OD 615 nm (AID 637). The settings on record: yeast transport mutant growth, absorbance 615 nm, 18 h; stronger effect = higher value.
Where [6] appears, read: H69AR cells + 2 uM doxorubicin, measured here: viability with 2 uM doxorubicin, stronger effect = lower value.
Setting [7] is: H69AR cells, compound alone cytotoxicity.

SMILES strings stand for the structures. The source made the active and inactive calls. Unless noted, no stated cut-off is given here; in the data, active means inhibition above about 30%; inactive means the rest.

On to `Cc1ccc(-c2ccc(=O)n(CCC(=O)NCCN3CCCCC3C)n2)cc1` (stereo not given), for which the viability (as a rule, a read-out of living cells in per cent, often relative to untreated cells) in assay [1] is 94.9% (inactive); in assay [2] it was 91.3% (inactive); in assay [3] (setting [6]), 90.2%; in assay [3] (setting [7]), 91.3%. Moreover, the differential viability (reversal) in assay [3] (H69AR cells + 2 uM doxorubicin) was 1.11% (inactive). Also, the inhibition (commonly the change of the read-out against control, counted positive when it falls) is -4.27% (inactive) in assay [4] and -5.56% (inactive) in assay [5].
Regarding `Cc1cc(C(=O)N2CCN(C(c3ccccc3)c3ccccc3)CC2)no1`, the viability in assay [1] was 121% (inactive); in assay [2], 89.1% (inactive); in assay [3] (setting [6]) it was 85.7%; in assay [3] (setting [7]), 89.1%. Further, the differential viability (reversal) in assay [3] (H69AR cells + 2 uM doxorubicin) was 3.42% (inactive). The inhibition in assay [4] is -6.18% (inactive); in assay [5], 0.16% (inactive).
For `O=C1C2ON(c3ccccc3)C(c3cccnc3)C2C(=O)N1c1ccccc1` (stereo not given), the viability was 104% (inactive) in assay [1], 89.8% (inactive) in assay [2], 87.1% in assay [3] (setting [6]) and 89.8% in assay [3] (setting [7]). The differential viability (reversal) in assay [3] (H69AR cells + 2 uM doxorubicin) is 2.77% (inactive). Moreover, the values for the inhibition in assay [4] and in assay [5] were -1.45% (inactive) and -10.3% (inactive), respectively.
Take `Cc1cccc2cc(C(c3nnnn3C(C)(C)C)N3CCN(C(=O)c4ccco4)CC3)c(=O)[nH]c12` (stereo not given): the viability is 86.4% (inactive) in assay [1], 79.3% (inactive) in assay [2], 83% in assay [3] (setting [6]) and 79.3% in assay [3] (setting [7]). The differential viability (reversal) in assay [3] (H69AR cells + 2 uM doxorubicin) was -3.69% (inactive). Also, the inhibition was -6.32% (inactive) in assay [4] and 0% (inactive) in assay [5].
With `COc1cc(S(=O)(=O)N(C)C)ccc1F`, the viability was 95.4% (inactive) in assay [1], 91.7% (inactive) in assay [2], 82.1% in assay [3] (setting [6]) and 91.7% in assay [3] (setting [7]). Moreover, in assay [3] (H69AR cells + 2 uM doxorubicin), the differential viability (reversal) is 9.55% (inactive). Moreover, the inhibition in assay [4] was -6.67% (inactive); in assay [5] it was 3.65% (inactive).
As for `CCOc1ccc(C2/C(=C(/O)c3ccccc3)C(=O)C(=O)N2CCCN(C)C)cc1OC` (stereo not given), the viability in assay [1] is 111% (inactive); in assay [2] it was 100% (inactive); in assay [3] (setting [6]), 92.9%; in assay [3] (setting [7]), 100%. For the same molecule, the differential viability (reversal) in assay [3] (H69AR cells + 2 uM doxorubicin) is 7.23% (inactive). Further, the inhibition was -2.63% (inactive) in assay [4] and 6.19% (inactive) in assay [5].
Turning to `Cc1ccc(-n2c(-c3ccncc3)nnc2-c2cccs2)cc1`, the viability in assay [1] was 95.2% (inactive); in assay [2], 79.9% (inactive); in assay [3] (setting [6]), 40.6%; in assay [3] (setting [7]), 79.9%. Besides, in assay [3] (H69AR cells + 2 uM doxorubicin), the differential viability (reversal) was 39.3% (inactive). In addition, the inhibition in assay [4] is -6.53% (inactive); in assay [5] it was 9.37% (inactive).
On to `Cn1c(=O)c2ncn(CC(=O)NCCOc3ccccc3)c2n(C)c1=O`, for which the viability in assay [1] is 108% (inactive); in assay [2], 91.9% (inactive); in assay [3] (setting [6]), 84.2%; in assay [3] (setting [7]) it was 91.9%. Further, the differential viability (reversal) in assay [3] (H69AR cells + 2 uM doxorubicin) was 7.6% (inactive). For the same molecule, the inhibition in assay [4] was 0.39% (inactive); in assay [5], 5.71% (inactive).
Turning to `O=C(CN1CCN(c2ncc(C(F)(F)F)cc2Cl)CC1)Nc1ccc2c(c1)OCO2`, the viability in assay [1] was 85.7% (inactive); in assay [2] it was 93.2% (inactive); in assay [3] (setting [6]), 92.9%; in assay [3] (setting [7]) it was 93.2%. Moreover, the differential viability (reversal) in assay [3] (H69AR cells + 2 uM doxorubicin) was 0.28% (inactive). The inhibition is 0.65% (inactive) in assay [4] and -4.29% (inactive) in assay [5].
As for `Cc1nnc(SCC(=O)Nc2nccs2)s1`, the viability in assay [1] was 95.7% (inactive); in assay [2] it was 93% (inactive); in assay [3] (setting [6]), 91.3%; in assay [3] (setting [7]), 93%. Further, the differential viability (reversal) in assay [3] (H69AR cells + 2 uM doxorubicin) was 1.75% (inactive). The values for the inhibition in assay [4] and in assay [5] were -6.67% (inactive) and -2.22% (inactive), respectively.
As to `S=c1[nH]nc(COc2ccccc2)n1C1CCCCC1`, the viability in assay [1] is 89.5% (inactive); in assay [2], 81.6% (inactive); in assay [3] (setting [6]) it was 59.2%; in assay [3] (setting [7]), 81.6%. For the same molecule, the differential viability (reversal) in assay [3] (H69AR cells + 2 uM doxorubicin) is 22.4% (inactive). Besides, the inhibition is -0.39% (inactive) in assay [4] and 6.35% (inactive) in assay [5].
Take `Cc1ccc2nc(NC(=O)CN(C)S(=O)(=O)c3cccc4nsnc34)sc2c1`: the viability in assay [1] was 18.1% (active); in assay [2], 9.1% (active); in assay [3] (setting [6]), 24.2%; in assay [3] (setting [7]), 9.1%. The differential viability (reversal) in assay [3] (H69AR cells + 2 uM doxorubicin) is -15.1% (inactive). The inhibition was -4.27% (inactive) in assay [4] and -4.29% (inactive) in assay [5].
As to `Cc1onc(-c2ccccc2)c1C(=O)N1CCCSC1=Nc1ccccc1`, the viability in assay [1] was 76.9% (inactive); in assay [2], 92.5% (inactive); in assay [3] (setting [6]), 86.6%; in assay [3] (setting [7]), 92.5%. In assay [3] (H69AR cells + 2 uM doxorubicin), the differential viability (reversal) was 5.92% (inactive). For the same molecule, the inhibition was -4.55% (inactive) in assay [4] and 0.63% (inactive) in assay [5].
In the case of `CN1CCCc2cc(C#N)c(=O)[nH]c21`, the viability in assay [1] is 99.7% (inactive); in assay [2] it was 107% (inactive); in assay [3] (setting [6]), 99.3%; in assay [3] (setting [7]) it was 107%. Also, in assay [3] (H69AR cells + 2 uM doxorubicin), the differential viability (reversal) is 8.18% (inactive). Further, the results for the inhibition in assay [4] and in assay [5] were -5.71% (inactive) and -2.38% (inactive), respectively.
As for `CSc1ccccc1NC(=O)c1noc2c1CCC2`, the viability in assay [1] is 77.8% (inactive); in assay [2], 90.2% (inactive); in assay [3] (setting [6]) it was 88.5%; in assay [3] (setting [7]), 90.2%. In addition, in assay [3] (H69AR cells + 2 uM doxorubicin), the differential viability (reversal) is 1.63% (inactive). The inhibition in assay [4] is -3.38% (inactive); in assay [5], -3.49% (inactive).
For `CCSc1nc(-c2ccc(OC)cc2)ccc1C#N`, the viability in assay [1] is 65.8% (inactive); in assay [2], 66.5% (inactive); in assay [3] (setting [6]) it was 86.3%; in assay [3] (setting [7]), 66.5%. Further, in assay [3] (H69AR cells + 2 uM doxorubicin), the differential viability (reversal) is -19.8% (inactive). For the same molecule, the figures for the inhibition in assay [4] and in assay [5] were -1.69% (inactive) and -1.27% (inactive), respectively.
Turning to `Cc1noc(C)c1C(=O)Nc1sc(C)c(C)c1C#N`, the viability in assay [1] was 105% (inactive); in assay [2] it was 95.5% (inactive); in assay [3] (setting [6]), 75.2%; in assay [3] (setting [7]), 95.5%. In addition, the differential viability (reversal) in assay [3] (H69AR cells + 2 uM doxorubicin) was 20.3% (inactive). Further, the inhibition is -1.97% (inactive) in assay [4] and 2.86% (inactive) in assay [5].
With `Cn1c(=O)c(NC(=O)c2ccccc2)c2n(c1=S)CCCCC2`, the viability in assay [1] was 104% (inactive); in assay [2] it was 90.8% (inactive); in assay [3] (setting [6]), 97.6%; in assay [3] (setting [7]), 90.8%. Further, the differential viability (reversal) in assay [3] (H69AR cells + 2 uM doxorubicin) was -6.87% (inactive). Besides, the inhibition was -2.99% (inactive) in assay [4] and 3.65% (inactive) in assay [5].
Turning to `CCOC(=O)CSc1nnc(CNC(=O)c2ccc(S(=O)(=O)N3CCCC3)cc2)n1C`, the viability was 99.1% (inactive) in assay [1], 112% (inactive) in assay [2], 84% in assay [3] (setting [6]) and 112% in assay [3] (setting [7]). Besides, the differential viability (reversal) in assay [3] (H69AR cells + 2 uM doxorubicin) is 28.2% (inactive). For the same molecule, the inhibition in assay [4] is -2.6% (inactive); in assay [5], 0.63% (inactive).
Consider `O=C(NCc1n[nH]c(=S)n1-c1ccc(F)cc1)c1ccco1`, for which the viability in assay [1] is 102% (inactive); in assay [2] it was 96.2% (inactive); in assay [3] (setting [6]), 89.2%; in assay [3] (setting [7]), 96.2%. Besides, the differential viability (reversal) in assay [3] (H69AR cells + 2 uM doxorubicin) is 6.98% (inactive). The inhibition in assay [4] was -0.53% (inactive); in assay [5] it was -1.11% (inactive).
